Source: ChEMBL document CHEMBL4834420, “Projected Dose Optimization of Amino- and Hydroxypyrrolidine Purine PI3Kδ Immunomodulators” (J Med Chem, 2021)
≈ marks a conversion by molar mass, not a printed value.

Assays:
[1] = Lipophilicity, log D of the compound by HPLC analysis; type: physicochemical
[2] = molecular target: T1, Phosphatidylinositol 4,5-bisphosphate 3-kinase catalytic subunit delta isoform (Homo sapiens, UniProt O00329); assay: Inhibition of PI3Kdelta in human whole blood assessed as reduction in antihuman IgE antibody-stimulated CD63 expression preincubated for 30 mins followed by antihuman IgE antibody stimulation and measured after 20 mins by FACS analysis; type: tissue-based
T1 sequence (O00329 whole entry): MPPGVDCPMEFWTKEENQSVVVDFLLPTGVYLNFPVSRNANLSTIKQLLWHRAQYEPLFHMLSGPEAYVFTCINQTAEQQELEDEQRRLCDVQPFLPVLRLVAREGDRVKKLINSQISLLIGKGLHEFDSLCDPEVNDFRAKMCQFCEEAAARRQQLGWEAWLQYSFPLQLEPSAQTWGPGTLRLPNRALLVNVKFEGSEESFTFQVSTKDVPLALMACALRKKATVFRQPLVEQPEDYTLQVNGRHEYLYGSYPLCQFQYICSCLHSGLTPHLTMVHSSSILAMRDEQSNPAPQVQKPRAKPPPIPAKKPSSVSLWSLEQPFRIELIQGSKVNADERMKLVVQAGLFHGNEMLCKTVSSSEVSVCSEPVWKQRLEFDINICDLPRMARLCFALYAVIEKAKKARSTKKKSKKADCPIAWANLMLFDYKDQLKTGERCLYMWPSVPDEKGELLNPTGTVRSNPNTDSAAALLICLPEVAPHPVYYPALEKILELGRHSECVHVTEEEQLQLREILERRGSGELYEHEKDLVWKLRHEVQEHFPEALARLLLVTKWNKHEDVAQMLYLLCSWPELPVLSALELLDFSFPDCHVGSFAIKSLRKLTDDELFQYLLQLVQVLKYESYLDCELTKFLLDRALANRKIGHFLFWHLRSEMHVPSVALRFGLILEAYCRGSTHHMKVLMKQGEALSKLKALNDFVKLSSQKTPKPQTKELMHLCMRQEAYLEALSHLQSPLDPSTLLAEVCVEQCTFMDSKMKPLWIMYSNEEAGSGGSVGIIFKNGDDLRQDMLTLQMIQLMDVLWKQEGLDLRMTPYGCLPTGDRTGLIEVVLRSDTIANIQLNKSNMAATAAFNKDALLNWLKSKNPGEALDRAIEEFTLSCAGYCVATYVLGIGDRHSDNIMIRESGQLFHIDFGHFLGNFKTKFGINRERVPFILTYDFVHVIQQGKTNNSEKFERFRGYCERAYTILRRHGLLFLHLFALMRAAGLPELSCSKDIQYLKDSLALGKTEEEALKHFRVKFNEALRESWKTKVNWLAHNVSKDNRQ
Summary of the method: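 Blood from healthy human volunteer donors, pre-incubated with compound (DMSO, varying concentrations) for 30 min at 37 °C. Basotest reagent B added for 30 min at 37 °C, then goat anti-human IgE (50 ng/mL in reagent A before addition) for 20 min at 37 °C. Stopped on ice, stained for CD63/IgE/CD203c/CD45 (20 min, 4 °C), RBC-lysed, and read by flow cytometry. IgE+ basophils gated, CD63+ scored; IC50 from sigmoidal fit of % inhibition.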

[3] = Solubility of the compound at pH 7.4; type: physicochemical; details: buffer
[4] = Intrinsic clearance in rat hepatocytes; type: ADME, cell-based, Hepatocyte; details: read-out: CLH
[5] = Intrinsic clearance in dog hepatocytes; type: ADME, cell-based, Canis lupus familiaris, Hepatocyte; details: read-out: CLH
[6] = Intrinsic clearance in C57BL/6 mouse at 1 mg/kg, iv or 3 mg/kg, po; type: ADME, organism-based; details: in vivo
[7] = Volume of distribution in C57BL/6 mouse; type: ADME; details: in vivo
[8] = Protein binding in C57BL/6 mouse plasma; type: ADME, cell-free; details: read-out: PPB (converted)
[9] = molecular target: ATP-dependent translocase ABCB1 (Homo sapiens, UniProt P08183); assay: Inhibition of PGP (unknown origin)
Sequence of ATP-dependent translocase ABCB1 (P08183 whole entry, canonical isoform): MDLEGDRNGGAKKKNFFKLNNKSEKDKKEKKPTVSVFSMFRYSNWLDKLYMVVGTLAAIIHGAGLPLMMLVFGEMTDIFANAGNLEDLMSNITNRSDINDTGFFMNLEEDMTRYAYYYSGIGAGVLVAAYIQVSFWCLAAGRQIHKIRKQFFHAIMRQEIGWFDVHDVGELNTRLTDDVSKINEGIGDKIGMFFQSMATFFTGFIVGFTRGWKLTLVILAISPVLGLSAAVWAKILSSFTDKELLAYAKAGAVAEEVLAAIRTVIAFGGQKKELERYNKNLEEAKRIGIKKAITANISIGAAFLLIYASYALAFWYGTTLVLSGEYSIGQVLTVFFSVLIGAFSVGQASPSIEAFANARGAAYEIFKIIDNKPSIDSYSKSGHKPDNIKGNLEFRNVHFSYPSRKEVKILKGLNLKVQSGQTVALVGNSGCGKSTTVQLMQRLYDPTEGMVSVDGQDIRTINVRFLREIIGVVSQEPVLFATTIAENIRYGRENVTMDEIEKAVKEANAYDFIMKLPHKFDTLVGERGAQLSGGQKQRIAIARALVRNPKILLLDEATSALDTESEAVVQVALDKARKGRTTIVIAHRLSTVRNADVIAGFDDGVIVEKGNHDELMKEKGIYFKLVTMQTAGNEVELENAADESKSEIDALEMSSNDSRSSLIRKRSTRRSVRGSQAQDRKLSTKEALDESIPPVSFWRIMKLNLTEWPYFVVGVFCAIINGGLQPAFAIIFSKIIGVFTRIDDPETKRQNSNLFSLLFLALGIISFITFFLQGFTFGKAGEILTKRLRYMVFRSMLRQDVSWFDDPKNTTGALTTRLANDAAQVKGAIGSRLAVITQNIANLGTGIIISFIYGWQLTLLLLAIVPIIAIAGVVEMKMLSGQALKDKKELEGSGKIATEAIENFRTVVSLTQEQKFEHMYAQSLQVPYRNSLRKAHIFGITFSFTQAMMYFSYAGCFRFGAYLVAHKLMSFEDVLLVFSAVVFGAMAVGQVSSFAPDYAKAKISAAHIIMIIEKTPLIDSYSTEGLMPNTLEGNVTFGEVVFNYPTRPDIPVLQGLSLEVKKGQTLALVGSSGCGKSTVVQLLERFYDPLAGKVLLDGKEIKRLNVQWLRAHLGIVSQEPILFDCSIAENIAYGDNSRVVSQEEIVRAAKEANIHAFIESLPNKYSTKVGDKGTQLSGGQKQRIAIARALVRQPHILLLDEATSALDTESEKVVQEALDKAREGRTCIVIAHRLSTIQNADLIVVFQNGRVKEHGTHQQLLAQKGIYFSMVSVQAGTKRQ

[10] = molecular target: T2, Phosphatidylinositol 4,5-bisphosphate 3-kinase catalytic subunit delta isoform (Mus musculus) (UniProt O35904); assay: Inhibition of PI3Kdelta in Foxp3-GFP C57BL/6 mouse assessed as reduction in Treg population administered upto 7 days; details: dose 30-100 mg/kg, time day <=7
T2 sequence (whole entry): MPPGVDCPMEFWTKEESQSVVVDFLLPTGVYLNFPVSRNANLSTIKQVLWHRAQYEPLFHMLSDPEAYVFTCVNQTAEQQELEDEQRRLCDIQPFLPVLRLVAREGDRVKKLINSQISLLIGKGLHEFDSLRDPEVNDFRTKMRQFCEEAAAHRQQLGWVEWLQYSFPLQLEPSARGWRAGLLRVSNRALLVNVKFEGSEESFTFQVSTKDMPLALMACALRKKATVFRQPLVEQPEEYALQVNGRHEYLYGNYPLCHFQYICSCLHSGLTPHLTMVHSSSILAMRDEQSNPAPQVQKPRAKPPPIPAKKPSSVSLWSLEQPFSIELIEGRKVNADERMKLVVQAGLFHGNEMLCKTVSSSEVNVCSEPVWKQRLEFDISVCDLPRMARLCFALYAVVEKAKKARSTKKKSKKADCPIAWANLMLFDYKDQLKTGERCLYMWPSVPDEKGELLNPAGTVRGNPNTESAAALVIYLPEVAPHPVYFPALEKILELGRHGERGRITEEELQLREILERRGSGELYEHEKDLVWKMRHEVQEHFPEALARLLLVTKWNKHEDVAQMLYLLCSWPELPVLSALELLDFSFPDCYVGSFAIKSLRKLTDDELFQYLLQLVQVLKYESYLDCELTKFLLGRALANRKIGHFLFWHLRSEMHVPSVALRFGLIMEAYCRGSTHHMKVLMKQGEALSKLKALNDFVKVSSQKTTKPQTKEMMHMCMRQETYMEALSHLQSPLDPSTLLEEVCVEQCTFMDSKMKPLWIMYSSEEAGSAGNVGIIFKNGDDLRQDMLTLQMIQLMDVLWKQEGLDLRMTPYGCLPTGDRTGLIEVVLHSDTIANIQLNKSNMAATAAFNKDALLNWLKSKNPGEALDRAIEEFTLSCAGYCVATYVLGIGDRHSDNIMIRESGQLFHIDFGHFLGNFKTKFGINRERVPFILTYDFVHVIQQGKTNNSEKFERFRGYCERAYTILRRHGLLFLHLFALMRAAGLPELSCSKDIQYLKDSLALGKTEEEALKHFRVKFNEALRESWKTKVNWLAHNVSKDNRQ
Summary of the method: (§1)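 C57BL/6 Foxp3-GFP reporter mice were dosed at 30 and 100 mg/kg/day for up to 7 days. Treg population was monitored by bioluminescence imaging 10 min after ip injection of 3 mg luciferin. Radiance was quantified as photons/s/cm²/steradian. Diphtheria toxin served as a positive control.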

[11] = molecular target: T2, Phosphatidylinositol 4,5-bisphosphate 3-kinase catalytic subunit delta isoform (Mus musculus); assay: Inhibition of PI3Kdelta in Foxp3-GFP C57BL/6 mouse assessed as reduction in Treg population at 30 to 100 mg/kg administered upto 7 days; type: organism-based; design: scale not given: the % may be the effect or the level left; details: dose 30-100 mg/kg, time day <=7; summary of the method: as §1
[12] = Cmax in C57BL/6 mouse at 100 mg/kg; type: ADME, organism-based; design: dose 100 mg/kg; details: in vivo
[13] = Trough plasma concentration Brown Norway rat at 10 mg/kg, po; type: ADME, organism-based; details: in vivo, read-out: Cmin
[14] = Unbound trough plasma concentration Brown Norway rat at 30 mg/kg, po; type: ADME, organism-based; details: in vivo

With CCn1c(-c2cnc(C)nc2)nc2c(N[C@H]3CCN(C(=O)C4CC4)C3)ncnc21 the logD [1] was 0.8, the IC50 [2] was 50 nM and the solubility [3] was 15 mg/mL (≈ 38.2 mM). The CLint scaled [4] was less than 2 mL/min/kg, the CLint scaled [5] was less than 2 mL/min/kg and the CL [6] was 10 mL/min/kg. For the same compound, the Vd [7] was 0.2 L/kg, the fraction unbound [8] was 0.47 and the “inhibition (INH)” value [9] was “Not Active”. For the same compound, the Activity [10] was “Dose-Dependent Effect”, the Activity [11] was 70% and the Cmax [12] was 33 µM. The concentration [13] was 14 nM and the fCmin [14] was 62 nM.
